A number with no mark means an inactive call.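 How the source made its calls: active means GFP response vs DMSO above 150% with enough events counted; inconclusive means fewer than 70 events counted for a yeast strain; inactive means the rest.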

The assay is described as follows: yeast TOR reporter LAP4-GFP retest – cell-based, third cherry pick, flow cytometry, confirmation (AID 504338).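 Further: ratio to plate DMSO wells so 100% equals DMSO level rather than 0%.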 As to conditions: S. cerevisiae LAP4-GFP strain, 3 h, at 10 µM, stronger effect = higher value. In a few lines: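 Assay system – yeast LAP4-GFP strain · Buffer or medium – synthetic complete medium · Times – compound exposure for 3 h at 30 °C · Technique – flow cytometric GFP fluorescence · Evaluation – median GFP fluorescence as percent of plate DMSO-well average · Benchmarks – rapamycin 400 ng/mL as positive control, DMSO wells as reference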
(In flow cytometry, cells or beads pass a laser one at a time.)
Regarding `CCN1CCN(c2ncnc3ccc(Br)cc23)CC1`, the GFP response vs DMSO is 108%.

On to `CN1CCN(c2ncnc3ccc(Br)cc23)CC1`, for which the GFP response vs DMSO was 107%.

For `Cc1ccc2c(c1N)C(=O)c1ccccc1C2=O`, the GFP response vs DMSO was 104%.

For the compound `C/C(O)=C(\C#N)C(=O)Nc1cc(Br)ccc1Br`, the GFP response vs DMSO is 106%.

Regarding `CN(C)C(=O)Oc1ccc(Cl)c2cccnc12`, the GFP response vs DMSO was 106%.

Consider `CN(C)C(=O)Oc1ccnc2cc(Cl)ccc12`, for which the GFP response vs DMSO is 107%.

The values are drawn from PubChem BioAssay AID504338 (NMMLSC, 2011).
